Consider one molecule from BindingDB's records for doi:10.1021/jm0500119 (Cnrs-University of Lille 2 Umr 8525, 2005).

The experiment addresses Peptidyl-prolyl cis-trans isomerase NIMA-interacting 1 (Homo sapiens, UniProt Q13526). The experiment is described as follows: Dissociation constant for human peptidyl-prolyl cis-trans isomerase NIMA-interacting 1. The essentials: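 15N-labeled Pin1 WW domain (His6-tagged, expressed in E. coli BL21(DE3)) in 25 mM deuterated Tris-HCl pH 6.8, 50 mM NaCl, 5 mM DTT, 2.5 mM EDTA, 10% D2O; 600 MHz 1H-15N HSQC at 293 K. 50 μM protein titrated with ligand 0.025–1 mM final; chemical shift perturbations fitted to a single-site equation for KD.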

The structures appear in SMILES notation.

Sequence of Peptidyl-prolyl cis-trans isomerase NIMA-interacting 1 (Q13526 whole entry, the tested form may be a part): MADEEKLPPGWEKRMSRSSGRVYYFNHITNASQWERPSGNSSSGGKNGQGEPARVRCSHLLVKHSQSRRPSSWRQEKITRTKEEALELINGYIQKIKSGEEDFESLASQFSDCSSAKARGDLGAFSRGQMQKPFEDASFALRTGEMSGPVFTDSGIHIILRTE

The molecule `NC(=O)[C@@H]1CCCN1C(=O)CCNc1c(O)c(=O)c1=O` [1-[(S)-3-(2-Hydroxy-3,4-dioxo-cyclobut-1-enylamino)-propionyl]-pyrrolidine-2-carboxylic acid amide] had a Kd of more than 2000 µM.
